Source: PubChem (several laboratories)
SENP8 block-1: blocks human SENP8 cleavage of Nedd8 substrate. recombinant SENP8, Nedd8 substrate fluorescence. inhibition, % at 20 µM. hit rate 0.64% among 360,000. Q96LD8. AID 602440; in the data active = inhibition mostly above about 40%, no sharp cut-off; inactive = mostly below about 27%
SENP8 block-2: blocks the human protease SENP8; Q96LD8; hit rate 1.2% among 330,000; inhibition, % at 10 µM; AID 2540; purified SENP8, Z-RLRGG-aminoluciferin cleavage, luminescence; in the data active = inhibition above about 50%
SENP6 block: blocks the human protease SENP6 | Q9GZR1 | Recombinant SENP6 catalytic domain, aminoluciferin luminescence | inhibition, % at 10 µM | hit rate 1.8% among 330,000;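 active = inhibition above about 50% at the single tested dose, limit read from the data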;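 also: plate controls were DMSO wells with enzyme for no effect and DMSO wells lacking enzyme for full effect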
Target sequence (Q9GZR1 628-1112 limits assumed): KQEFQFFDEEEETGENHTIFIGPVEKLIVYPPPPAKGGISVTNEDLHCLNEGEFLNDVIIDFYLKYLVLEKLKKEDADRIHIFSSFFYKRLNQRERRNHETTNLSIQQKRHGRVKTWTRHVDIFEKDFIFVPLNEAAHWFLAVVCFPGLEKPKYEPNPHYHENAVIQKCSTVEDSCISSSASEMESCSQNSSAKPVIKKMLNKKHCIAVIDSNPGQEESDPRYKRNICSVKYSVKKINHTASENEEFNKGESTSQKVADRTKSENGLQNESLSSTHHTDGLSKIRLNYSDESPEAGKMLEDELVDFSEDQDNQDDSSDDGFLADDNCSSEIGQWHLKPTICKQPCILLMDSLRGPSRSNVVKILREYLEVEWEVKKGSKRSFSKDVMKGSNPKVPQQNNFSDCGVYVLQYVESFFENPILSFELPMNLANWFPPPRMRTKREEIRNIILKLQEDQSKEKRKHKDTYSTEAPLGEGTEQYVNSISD
SENP7 block: SENP7 protease inhibition. recombinant SENP7, Z-RLRGG-aminoluciferin luminescence, 40 min. inhibition, % at 5 µM. hit rate 1.5% among 330,000;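 active = inhibition above about 50% at the single test dose, limit read from the data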;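 also: plate controls were DMSO with enzyme for no effect and no enzyme buffer wells for full effect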
SENP1 FRET inh: SENP1 (human) catalytic domain inhibition | Q9P0U3 | recombinant SENP1 catalytic domain, CyPet-SUMO1-YPet FRET cleavage | inhibition, % at 10 µM | hit rate 0.21% among 360,000 | AID 624204;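 active = inhibition at least 30% at 10 µM, raw YFP signal under a set limit, fluorescence ratio 0.5 to 1.5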;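 also: 0% = enzyme with DMSO and 100% = no enzyme wells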
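System: Recombinant human SENP1 catalytic domain, His6-tagged | Incubation: Enzyme reaction for 50 min at room temperature, dark | Medium: Tris pH 8 with BME, BSA, NP40 and catalase | Also added: 25 nM SUMO1 FRET substrate | Compound: 10 µM single point, 0.5% DMSO | Measured by: FRET fluorescence in CFP and YFP emission channels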
UCH37 inh: human UCH37 deubiquitinating enzyme inhibition; inhibition, % (test concentration not listed); hit rate 0.33% among 330,000; Q9Y5K5; purified proteasome/UCH37, Ub-AMC cleavage fluorescence;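 active = mean inhibition over replicate wells above about 20%, limit read from the data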;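 also: 0% = compound-free wells with enzyme and 100% = wells lacking proteasome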
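Schedule: 30 min plus 25 min, room temperature / Material: human UCH37 within purified proteasomes / Technique: AMC fluorescence intensity at 355/460 nm / Buffer or medium: pH 7.4 Tris-HCl (50 mM) with ovalbumin, ATP-MgCl2, DTT / Controls: wells without proteasome as full block, compound-free enzyme plus substrate as uninhibited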
SENP8 conf-1: confirmation of human SENP8 protease inhibitors. inhibition, % at 12.5 µM. AID 488912. Recombinant SENP8, Z-RLRGG-aminoluciferin luminescence, 60 min. shares compounds with SENP7 block. hit rate 40% among 6,200;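 active = mean inhibition across replicates above about 50%, limit read from the data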
SENP6 confirm: human SENP6 inhibition, confirmed. inhibition, % at 12.5 µM. recombinant SENP6, Z-RLRGG-aminoluciferin luminescence. AID 488915. hit rate 58% among 6,200. shares compounds with SENP7 block
SENP7 conf: human SENP7 inhibition, confirmed. shares compounds with SENP7 block. hit rate 69% among 6,200. recombinant SENP7, Z-RLRGG-aminoluciferin luminescence, 40 min. inhibition, % at 12.5 µM
Casp3 select: caspase-3 inhibition (SENP selectivity assay); shares compounds with SENP7 block; purified caspase-3, Z-DEVD-aminoluciferin luminescence, 60 min; inhibition, % at 12.5 µM; hit rate 60% among 6,200; AID 488918;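 active = mean inhibition above about 50%, limit read from the data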;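 also: plate controls were enzyme with DMSO for no effect and wells without caspase-3 for full effect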
Luc interf: interferes with luciferase luminescence in SENP counter-screen. shares compounds with SENP7 block. Pre-incubated SENP8/Z-RLRGG-aminoluciferin, luciferase luminescence interference. inhibition, % at 12.5 µM. hit rate 39% among 6,200. AID 488919;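 active = mean inhibition above about 50% when retested at one dose, limit read from the data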;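 also: plate controls were DMSO wells with completed reaction for no effect and substrate without enzyme for full effect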
UCH37 confirm: reconfirmed inhibitor of human deubiquitinase UCH37 | shares compounds with UCH37 inh | Proteasome-bound UCH37, Ub-AMC cleavage fluorescence | hit rate 27% among 480 | inhibition, % at 20 µM | AID 624100;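 active = average inhibition over replicates above about 50%, so the earlier screening hit is confirmed, limit read from the data; inactive = the rest, counted as false positives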;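 also: based on cleavage rate fitted by regression over a 30 min kinetic read; 0% = proteasome plus Ub-AMC and 100% = Ub-AMC without proteasome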
SENP8 conf-2: SENP8 (human) inhibition, single concentration confirmation | shares compounds with SENP8 block-1 | purified SENP8, Nedd8-AMC/pro-Nedd8 cleavage fluorescence, 30 min | inhibition, % at 25 µM | hit rate 15% among 1,400; in the data active = inhibition mostly above about 39%, no sharp cut-off; inactive = mostly below about 34%
Active calls of the source: *; x = no result shown. Rows were chosen to be rich in hits. Some 2.6% of all compounds tested hit in one or more screens of this group.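 The calls were made as follows, unless noted: active = mean inhibition above about 50% in the one-dose retest (limit read from the data); inactive = the rest.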

SMILES | SENP8 block-1 | SENP8 block-2 | SENP6 block | SENP7 block | SENP1 FRET inh | UCH37 inh | SENP8 conf-1 | SENP6 confirm | SENP7 conf | Casp3 select | Luc interf | UCH37 confirm | others
O=C(COC(=O)c1ccc([N+](=O)[O-])s1)NCc1ccc(F)cc1 | 29.6 | 66.7* | 75.5* | 52.2* | 2.6 | 65.0* | 5.0 | 85.2* | 41.6 | 26.5 | -1.5 | 25.3
COc1ccc(C(=O)NN=C(C)c2cccc(NC(=O)c3ccccc3F)c2)cc1 | x | x | x | x | x | 4.0 | x | x | x | x | x | x
COc1cc(O)c(CC=C(C)C)c(O)c1C(=O)CCc1ccc(O)cc1 | 54.2* | 69.6* | 77.4* | 12.3 | -2.4 | 5.5 | 41.4 | 77.2* | 82.9* | -2.1 | 3.9 | x | SENP8 conf-2=19.0
CC(C)(C)c1cc[n+](C2=C([O-])c3ccccc3C(=O)/C2=N\S(=O)(=O)c2cccs2)cc1 | 106.0* | 51.3* | 65.7* | 35.3 | 3.3 | 49.7* | 51.3* | 75.4* | 38.9 | 5.9 | -3.1 | 57.9*
CC(=NNC(=O)OC(C)(C)C)c1cccc([N+](=O)[O-])c1 | x | x | x | x | x | 3.2 | x | x | x | x | x | x
O=C1CN(C(=O)COC(=O)c2ccc([N+](=O)[O-])s2)c2ccccc2N1 | 26.0 | 64.8* | 53.3* | 28.9 | -0.7 | 75.6* | 2.5 | 85.2* | 43.8 | 4.5 | -0.1 | 7.9
O=C(COC(=O)c1ccc([N+](=O)[O-])s1)NC(=O)NCc1ccccc1 | 22.6 | 65.5* | 86.5* | 31.8 | 1.7 | 67.2* | 75.2* | 84.4* | 40.0 | 6.5 | -2.7 | 9.6
O=C1Cc2ccccc2C(=O)N1CCc1ccccc1 | 98.0* | 94.9* | 97.2* | 87.4* | 1.3 | 61.8* | 85.9* | 95.8* | 86.4* | 96.2* | 11.6 | 9.5 | SENP8 conf-2=88.3*
CCOC(=O)c1nn(-c2ccc(C)c(C)c2)c(=O)c2c(N)scc12 | 60.4* | 3.4 | 50.6* | 8.9 | 13.2 | 4.9 | -5.7 | 2.9 | -5.0 | 6.9 | -0.5 | x | SENP8 conf-2=48.6*
O=[N+]([O-])c1ccc(C=NNc2ccc3ccccc3c2)o1 | x | x | x | x | x | 6.9 | x | x | x | x | x | x
CC(=O)c1ccc2noc(-c3ccccc3)c2c1 | -335.0 | -8.9 | -2.3 | -8.5 | -53.3 | -23.6 | x | x | x | x | x | x
Cc1nnc(C)n1N=Cc1ccc(-c2ccccc2)cc1 | x | x | x | x | x | 5.4 | x | x | x | x | x | x
O=C(O)CCN1C(=O)/C(=C\c2ccc(OCc3ccccc3)c(OCc3ccccc3)c2)SC1=S | 5.7 | 13.9 | -1.7 | 4.3 | -50.0 | 12.2 | x | x | x | x | x | x
N#Cc1c(N2CCCC2)nc(N)c2c(N)nc(N3CCCC3)cc12 | -414.3 | 96.6* | 96.6* | 97.1* | -27.7 | 31.2* | 97.8* | 98.0* | 97.0* | 96.6* | 11.2 | 0.5
O=C(NNc1cc(N2CCOCC2)nc(N2CCOCC2)n1)c1ccc([N+](=O)[O-])cc1 | 70.0* | 46.9 | 82.8* | 52.2* | -25.4 | 26.3* | 19.1 | 56.1* | 35.1 | 4.4 | -1.3 | 18.3 | SENP8 conf-2=44.3*
Cc1ccc(NC2=CC(=O)C(=O)c3ccccc32)cc1 | -133.8 | 55.1* | 66.1* | 35.6 | -0.2 | 46.5* | 16.4 | 66.3* | 33.4 | 7.9 | 4.5 | 54.8*
Cn1cccc1CC(=O)NN=Cc1c2ccccc2cc2ccccc12 | x | x | x | x | x | -13.2 | x | x | x | x | x | x
